In article PMC6245472 (Molecules, 2008):
pIC50: −log10 of the molar value.

How the values were obtained:
[1] = test system: Plasmodium falciparum 3D7 strain (CQ-sensitive); assay: P. falciparum in vitro parasite growth inhibition; assay type: cell-based
In short: (§1)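 Asynchronous culture (65–75% rings, 0.5% parasitemia, 2.5% hematocrit) in RPMI 1640/0.5% Albumax II/5 µM hypoxanthine. Triplicate 3-fold dilutions, 10.0–0.0412 µg/mL, DMSO ≤0.01% final. 37 °C, 5% CO2, 24 h, then [3H]hypoxanthine 0.2 µCi/well for a further 24 h. Plates frozen, harvested, scintillation-counted. IC50 curve-fitted, mean of independent experiments. SI = KB IC50 (72 h, Alamar Blue)/parasite IC50. RI from K1 and 3D7 IC50s.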

[2] = test system: Plasmodium falciparum K1 strain (CQ-resistant); assay: P. falciparum in vitro parasite growth inhibition; assay type: cell-based; details: for RI (K1/3D7) Resistance Index: ratio of K1 and 3D7 IC50
In short: as §1

For `CCN(CC)CCCC(C)Nc1ccnc2cc(Cl)ccc12` (stereo not drawn) [CQ, Chloroquine diphosphate], the “SI 3D7 Selectivity Index” value ([1]; (KB IC50)/(3D7 IC50)) was 8150, the pIC50 ([1]; Plasmodium falciparum, 3D7, read-out: 3D7 IC50) was 7.87 and the “SI K1 Selectivity Index” value ([2]; (KB IC50)/(K1 IC50)) was 161. For the same molecule, the pIC50 ([2]; Plasmodium falciparum, K1, read-out: K1 IC50) was 6.17, the “RI (K1/3D7) Resistance Index” value [2] was 50.52 and the “RI (K1/3D7) Resistance Index” value ([2]; listed as chloroquine) was 50.
